We go through six molecules from ChEMBL document CHEMBL4028872, “Structure-Activity Relationship, Pharmacological Characterization, and Molecular Modeling of Noncompetitive Inhibitors of the Betaine/γ-Aminobutyric Acid Transporter 1 (BGT1)” (J Med Chem, 2017).

pIC50, pKi: −log10 of the molar value. Converted amounts (≈) assume the structure as drawn. Bounds are passed on as bounds.

For data set [1], the target named is T1, GABA transporter 3 (Mus musculus, UniProt P31649).
T1 sequence (P31649 whole entry): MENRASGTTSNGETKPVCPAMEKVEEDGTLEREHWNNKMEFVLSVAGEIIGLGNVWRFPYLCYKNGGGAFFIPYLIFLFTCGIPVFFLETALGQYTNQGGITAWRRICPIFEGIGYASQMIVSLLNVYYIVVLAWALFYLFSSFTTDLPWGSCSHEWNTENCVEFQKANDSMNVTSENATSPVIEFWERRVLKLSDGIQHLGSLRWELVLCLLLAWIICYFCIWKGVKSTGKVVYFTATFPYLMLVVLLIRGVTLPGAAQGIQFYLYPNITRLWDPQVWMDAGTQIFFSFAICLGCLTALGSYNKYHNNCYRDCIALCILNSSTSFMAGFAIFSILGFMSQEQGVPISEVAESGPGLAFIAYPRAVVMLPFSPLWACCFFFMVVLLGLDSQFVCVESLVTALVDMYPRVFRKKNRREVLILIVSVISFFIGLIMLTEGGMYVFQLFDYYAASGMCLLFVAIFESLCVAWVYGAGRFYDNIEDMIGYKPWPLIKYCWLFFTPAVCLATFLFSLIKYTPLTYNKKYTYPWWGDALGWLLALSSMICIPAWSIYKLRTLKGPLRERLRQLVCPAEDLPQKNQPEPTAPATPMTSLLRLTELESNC
Kind of data set: Inhibition of mouse GAT2 expressed in HEK293 cells assessed as reduction in [3H]GABA uptake after 3 mins by scintillation counting method. Format: cell-based. The method in brief:
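HEK293 cells stably expressing mouse GAT2 were kept under blasticidin-S (5 µg/mL) selection. Ice-cold washes preceded scintillation counting. IC50 came from a variable-slope sigmoidal fit.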

The target in data set [2] is T2, Sodium- and chloride-dependent GABA transporter 1 (Mus musculus, UniProt P31648). Kind of data set: Inhibition of mouse GAT1 expressed in HEK293 cells assessed as reduction in [3H]GABA uptake after 3 mins by scintillation counting method. It is filed as cell-based. The method in brief: (§1)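 HEK293 lines stably expressing a single mouse GAT subtype, kept under blasticidin-S (5 µg/mL) selection. Cells were assayed about 24 h after plating with 30 nM [3H]GABA plus varying compound concentrations for 3 min at 37 °C in HBSS buffered with 20 mM HEPES (1 mM CaCl2, 1 mM MgCl2, pH 7.4). Cells were washed ice-cold and radioactivity counted. IC50 came from sigmoidal variable-slope fits.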

Data set [3] has as its target T3, GABA transporter 2 (Mus musculus, UniProt P31651).
T3 sequence (P31651 whole entry): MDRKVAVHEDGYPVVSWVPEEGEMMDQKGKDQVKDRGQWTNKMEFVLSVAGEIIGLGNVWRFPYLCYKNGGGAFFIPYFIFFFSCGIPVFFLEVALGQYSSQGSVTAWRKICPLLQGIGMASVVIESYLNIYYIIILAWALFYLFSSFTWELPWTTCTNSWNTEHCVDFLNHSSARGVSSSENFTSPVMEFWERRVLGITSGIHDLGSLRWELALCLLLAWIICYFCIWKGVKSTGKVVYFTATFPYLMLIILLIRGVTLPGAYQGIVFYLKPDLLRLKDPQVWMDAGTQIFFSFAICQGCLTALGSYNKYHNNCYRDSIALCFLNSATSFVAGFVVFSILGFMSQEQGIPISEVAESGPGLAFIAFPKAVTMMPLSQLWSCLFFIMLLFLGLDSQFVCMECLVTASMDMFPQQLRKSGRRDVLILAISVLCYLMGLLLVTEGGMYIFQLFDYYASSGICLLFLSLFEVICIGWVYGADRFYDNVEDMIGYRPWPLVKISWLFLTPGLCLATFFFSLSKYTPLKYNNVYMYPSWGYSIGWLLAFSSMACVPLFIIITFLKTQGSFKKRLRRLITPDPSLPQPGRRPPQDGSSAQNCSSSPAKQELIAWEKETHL
Kind of data set: Inhibition of mouse BGT1 expressed in HEK293 cells assessed as reduction in [3H]GABA uptake after 3 mins by scintillation counting method. Format: cell-based. Summed up: as §1

A short description of data set [4]: Solubility of compound in pH 7.4 phosphate buffer after 24 hrs by HPLC-UV method. Format: physicochemical.
Data set [5] addresses Sodium- and chloride-dependent GABA transporter 3 (Homo sapiens, UniProt P48066, S468Y). Kind of data set: Inhibition of human GAT3 S468Y mutant expresses in tsA201 cells assessed as reduction in [3H]GABA uptake after 3 mins by scintillation counting method. Format: cell-based. The method in brief:
(§2)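 Site-directed mutant transporters transiently transfected (PolyFect) into tsA201 cells, plated and used about 24 h later. Cells were washed with HBSS containing 20 mM HEPES, 1 mM CaCl2 and 1 mM MgCl2, pH 7.4. Uptake of 30 nM [3H]GABA was run with varied inhibitor concentrations for 3 min at 37 °C, then three ice-cold washes and scintillation counting. IC50 was taken from variable-slope sigmoidal fits. Triplicates, at least three independent experiments.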

The target of data set [6] is Sodium- and chloride-dependent GABA transporter 3 (Homo sapiens, UniProt P48066, L314Q). Kind of data set: Inhibition of human GAT3 L314Q mutant expresses in tsA201 cells assessed as reduction in [3H]GABA uptake after 3 mins by scintillation counting method. It is filed as cell-based. Summed up: as §2
For data set [7], the target named is T3, GABA transporter 2. Kind of data set: Inhibition of mouse BGT1 expressed in hamster BHK cells assessed as reduction in [3H]GABA uptake after 3 mins by scintillation counting method. It is filed as cell-based. The following applies: read-out: Ki(app).
The target of data set [8] is T1, GABA transporter 3. The data set can be described thus: Inhibition of mouse GAT2 expressed in hamster BHK cells assessed as reduction in [3H]GABA uptake after 3 mins by scintillation counting method. The conditions noted are these: read-out: Ki(app). It is filed as cell-based.
In data set [9] the target is T2, Sodium- and chloride-dependent GABA transporter 1. Kind of data set: Inhibition of mouse GAT1 expressed in hamster BHK cells assessed as reduction in [3H]GABA uptake after 3 mins by scintillation counting method. Format: cell-based. The following applies: read-out: Ki(app).

Chain of Sodium- and chloride-dependent GABA transporter 3 (Homo sapiens, UniProt P48066, S468Y) (P48066 whole entry S468Y): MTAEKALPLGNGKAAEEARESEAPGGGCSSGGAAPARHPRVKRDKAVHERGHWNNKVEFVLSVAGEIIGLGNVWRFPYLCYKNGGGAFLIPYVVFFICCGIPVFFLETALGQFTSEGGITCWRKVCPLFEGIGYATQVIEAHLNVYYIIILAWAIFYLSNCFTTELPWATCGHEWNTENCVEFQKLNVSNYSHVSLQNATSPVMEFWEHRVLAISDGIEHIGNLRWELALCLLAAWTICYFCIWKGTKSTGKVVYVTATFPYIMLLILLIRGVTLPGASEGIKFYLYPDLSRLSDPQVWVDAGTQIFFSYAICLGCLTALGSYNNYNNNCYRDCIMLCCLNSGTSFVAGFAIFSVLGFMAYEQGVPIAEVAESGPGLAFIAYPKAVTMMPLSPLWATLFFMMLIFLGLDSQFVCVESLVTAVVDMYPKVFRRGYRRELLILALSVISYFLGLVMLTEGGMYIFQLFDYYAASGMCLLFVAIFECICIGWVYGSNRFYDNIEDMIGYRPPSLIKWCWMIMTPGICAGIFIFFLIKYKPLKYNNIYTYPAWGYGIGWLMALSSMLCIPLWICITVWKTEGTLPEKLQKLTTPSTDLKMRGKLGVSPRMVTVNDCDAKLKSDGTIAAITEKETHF
Chain of Sodium- and chloride-dependent GABA transporter 3 (Homo sapiens, UniProt P48066, L314Q) (P48066 whole entry L314Q): as the sequence (P48066 whole entry S468Y) above, with L314Q, Y468S counted along it

In the case of `O=C(NC1CCN(Cc2ccccc2)CC1)c1c(Cl)cc(Cl)cc1Cl`, the pIC50 (commonly the negative decadic logarithm of the IC50, by convention in mol/L) is 2.77 on GABA transporter 3 [1], under 3.00 in data set [2] and 4.96 on GABA transporter 2 [3] (read-out: IC50). Further, the concentration in solution in data set [4] (solubility at 24 h) was 40 µg/mL (≈ 101 µM).

On to `O=C(NC1CCN(Cc2cccc(C(F)(F)F)c2)CC1)c1ccc(Cl)cc1Cl`, for which the negative logarithm of the IC50 (pIC50) at GABA transporter 3 [1] is under 3.00; in data set [2] it was under 3.00; on GABA transporter 2 [3] (read-out: IC50), 4.29. The solubility (commonly the dissolved amount per volume that the medium holds) at 24 h in data set [4] turned out to be 3 µg/mL (≈ 6.96 µM).

For `CCOc1cccc(CN2CCC(NC(=O)c3ccc(Cl)nc3Cl)CC2)c1`, the negative-log IC50 (pIC50) is under 3.52 at GABA transporter 3 [1], under 3.52 in data set [2], 3.95 on GABA transporter 2 [3] and 3.95 at GABA transporter 2 [3] (read-out: IC50). Also, in data set [4], the solubility at 24 h turned out to be 130 µg/mL (≈ 318 µM).

Turning to `COc1cccc(CN2CCC(NC(=O)c3ccc(Cl)nc3Cl)CC2)c1`, the pIC50 at GABA transporter 3 [1] is under 3.52; in data set [2], under 3.52; at GABA transporter 2 [3] (read-out: IC50), 3.94. This molecule also yielded a solubility at 24 h in [4] of 240 µg/mL (≈ 609 µM).

`NCCCC(=O)O` [GAMMA-AMINOBUTYRIC ACID]: the values for the pIC50 in data set [5] and in [6] were 6.00 and 5.40, respectively.

For the molecule `COc1ccccc1C1(O)CCN(CCCn2c3ccccc3c3ccccc32)CC1`, the pKi (in general, the Ki on a negative log10 scale, so that one unit is a factor of ten) is 5.85 at GABA transporter 2 [7], 4.39 on GABA transporter 3 [8] and 4.72 in data set [9].
